# Screens (PubChem)
# VLA-4 inh: inhibition in human VLA-4 binding assay, primary screen, VLA-4 allosteric modulator project, MLPCN library, flow cytometry, VLA-4 expressing cells; Integrin alpha-4 (Homo sapiens), P13612; ligand binding flow cytometry; inhibition, % (about 7 µM as worked out from the volumes in the protocol); 0.2% of 330,000 active; AID 2557, 2010; in the data active = inhibition above about 50%
# UPR CHOP act: activators of apoptotic CHOP UPR arm, primary screen, cell-based, CHO-CHOP luciferase reporter, luminescence, uHTS. 0.34% of 330,000 active. activation, % at 10 µM. UPR activation; percent of tunicamycin response over DMSO baseline;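 active = at 10 µM dose, activation of 40% or more, normalized to positive control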
#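 System: CHO-CHOP luciferase reporter cell line; amount: 500 cells/well; buffer or medium: F12 medium containing 10% fetal bovine serum; incubation: 6 h compound exposure at 37 °C after overnight seeding; measured by: luciferase luminescence after 10 min with Steady-Glo reagent; evaluation: % reporter activation, DMSO baseline versus tunicamycin full activation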
# Beta2AR agonist: beta2AR agonists driving receptor internalization, primary screen, cell-based, FAP fluorogen, flow cytometry | Beta-2 adrenergic receptor (Homo sapiens), P07550 | Am2.2-beta2AR cells | response, % (test concentration not listed) | 0.43% of 340,000 active | AID 504454, 2011;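 active = response above a set limit, near 3 SD of response in nonfluorescent compounds, cut at about 42% in these data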
# Target sequence (P07550 whole entry, looked up): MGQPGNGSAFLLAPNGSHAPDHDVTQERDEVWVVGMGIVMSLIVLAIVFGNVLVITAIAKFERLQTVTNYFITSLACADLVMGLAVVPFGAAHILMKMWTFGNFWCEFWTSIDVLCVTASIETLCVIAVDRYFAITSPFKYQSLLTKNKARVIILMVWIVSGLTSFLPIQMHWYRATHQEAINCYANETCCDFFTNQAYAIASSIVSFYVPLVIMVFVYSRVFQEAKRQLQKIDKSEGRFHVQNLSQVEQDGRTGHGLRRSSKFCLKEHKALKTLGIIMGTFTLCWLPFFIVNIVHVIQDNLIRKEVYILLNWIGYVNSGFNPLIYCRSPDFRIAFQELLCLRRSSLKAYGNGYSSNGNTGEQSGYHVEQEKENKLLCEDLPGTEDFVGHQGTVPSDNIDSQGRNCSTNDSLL
# CHOP inh: inhibitors of CHOP promoter induction, primary screen, cell-based, unfolded protein response, luciferase reporter. CHO-K1 CHOP-promoter luciferase, tunicamycin-induced, 15-18 h. inhibition, % at 10 µM. 3.8% of 220,000 active. AID 2732, 2010;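 active = compounds that reduced the stress-induced luciferase reporter signal by more than about 70% of percent inhibition, limit read from the data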
# UPR XBP1 act: activators of adaptive XBP1 UPR arm, primary screen, cell-based, CHO-XBP1 luciferase reporter, luminescence, uHTS. IRE1-XBP1 UPR activation; percent of tunicamycin response, DMSO as zero. activation, % at 20 µM. 0.33% of 330,000 active. AID 463104, 2010;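 active = versus positive control, 20 µM dose yields 30% or more activation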
#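 Material: CHO-XBP1 cells stably carrying IRE1-XBP1-driven luciferase reporter / Amount: 1000 cells per well / Compound: 20 µM, 1% DMSO / Times: 6 h treatment, 37 °C / Detection: luciferase luminescence / Measure: % activation of reporter signal versus tunicamycin and DMSO controls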
# CHOP UPR conf: activators of apoptotic CHOP UPR arm, confirmation, cell-based, CHO-CHOP luciferase reporter, single concentration | 64% of 1,000 active | shares compounds with UPR CHOP act | CHO-CHOP cells, CHOP-luciferase reporter luminescence; percent of tunicamycin response, DMSO as zero | activation, % at 10 µM | AID 463112, 2010; in the data active = activation above about 33%
# UPR XBP1 confirm: IRE1-XBP1 UPR arm activators, confirmation, cell-based, CHO-XBP1 luciferase reporter, luminescence, single concentration | shares compounds with UPR XBP1 act | activation, % at 20 µM | 63% of 1,000 active | AID 485299, 2010;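 active = reporter signal at least 30% of the positive control's activation in two or more of four replicate wells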
# Hits are given with their value; . = inactive; / = not tested or not shown. This excerpt belongs to a sample that is enriched for hits.
SMILES,VLA-4 inh,UPR CHOP act,Beta2AR agonist,CHOP inh,UPR XBP1 act,CHOP UPR conf,others
O=c1[nH]c2cc3c(cc2cc1C(c1nnnn1Cc1ccccc1)N1CCCc2ccccc21)OCO3 (stereo not drawn),.,265,/,.,.,.,
CCCN1C(=O)/C(=C/c2ccc3c(c2)OCO3)NC1=S,/,/,.,.,/,/,
Cc1cccc(C)c1NC(=S)N(CCCN1CCN(C)CC1)Cc1cccs1,.,.,.,.,.,/,
COc1ccc(-n2cnc3cc(NS(=O)(=O)c4ccc(C)cc4)ccc32)cc1,.,.,.,.,.,/,
Cc1ccn2cc(-c3ccc(O)c(O)c3)nc2c1,.,120,.,/,.,57,
CCCOc1ccc(CNC(=S)N/N=C/c2ccc([N+](=O)[O-])cc2)cc1,.,.,.,.,.,/,
CC1CCCCC1NC(=O)NC(=O)CCl (stereo not drawn),.,42.1,.,.,.,.,
O=C(/C=C/c1c(F)cccc1Cl)c1ccc(O)cc1,.,59.8,.,.,.,.,
O=C(Nc1nonc1-c1ccc(F)cc1)c1ccco1,.,.,.,/,.,/,
CCOC(=O)c1c(NC(=O)c2ccco2)n(C2CCCCC2)c2nc3ccccc3nc12,.,40,.,.,.,.,
O=C(/C=C1\NC2(CCCC2)Cc2ccccc21)C(=O)N/N=C/c1ccc(O)c(O)c1,.,124.1,.,.,91.9,67.9,UPR XBP1 confirm=79.6
Cc1[nH]c2ccccc2c1/C=N/Nc1nc2ccccc2[nH]1,.,87,.,.,.,.,
COCCOC(=O)c1c(C)oc2ccc(O)c(CN3CCC(C)CC3)c12 (tested in a mixture with another compound),/,/,.,/,/,/,
CCN1CSC(=S)N(Cc2ccccc2)C1,.,86,.,/,.,91,
Cc1ccc(C(=O)N2CCC(C(=O)c3ccc(F)cc3)CC2)cc1,/,/,.,/,/,/,
CCNC(=O)c1ccccc1CCc1ccccc1,.,.,.,.,.,/,
Cc1cccc(NC(=O)C2CCCN(S(=O)(=O)c3cccs3)C2)c1C (stereo not drawn),.,.,.,/,.,/,
COCCOC(=O)C1=C(C)NC(=O)NC1c1cn(-c2ccccc2)nc1-c1cccs1 (stereo not drawn),.,.,.,.,.,/,
Cc1cc(C(=O)CCl)c(C)n1Cc1ccco1,.,98.7,.,.,.,235.6,
O=C1CSC(c2cccc([N+](=O)[O-])c2)N1c1c(F)cccc1F (stereo not drawn),.,.,.,.,.,/,
COc1ccc(CCNC(=O)c2coc(=O)c(Br)c2)cc1,.,116,/,/,.,56,
CC1=CN2C(=N)/C(=C/c3cn(CCCOc4ccccc4C)c4ccccc34)C(=O)N=C2S1,.,44,.,.,.,.,
CCOc1ccc2nc(SC3CC(=O)N(c4ccc(C)cc4)C3=O)sc2c1 (stereo not drawn),.,45,.,.,.,65,
c1ccc2nc(-c3ccncc3)ccc2c1,.,.,.,.,.,/,
CNC[C@@H](Cc1ccccc1)NC[C@@H](CC1CCCCC1)NCCCc1ccccc1,/,74,.,/,.,34,
SMILES,VLA-4 inh,UPR CHOP act,Beta2AR agonist,CHOP inh,UPR XBP1 act,CHOP UPR conf,others
COC(=O)c1c(NC(=O)C(Cl)Cl)sc2c1C(C(=O)OC)CC2 (stereo not drawn),.,45,.,80,.,.,
CCNC(=S)N1CCN(C(=O)C(Cc2ccccc2)NC(C)=O)CC1 (stereo not drawn),.,52.3,.,.,.,.,
CCN(CC)CCCNC(=O)Cn1cnc2sc(C)c(S(=O)(=O)N3CCC(C)CC3)c2c1=O,.,.,.,/,.,/,
CN(Cc1nc2ccccc2c(=O)[nH]1)C(=O)c1cc(-c2ccc(Br)cc2)nc2ccccc12,/,/,.,/,/,/,
S=C1SCN(Cc2ccco2)CN1Cc1ccco1,.,59,.,.,.,47,
COc1ccccc1OCc1ccc(C(=O)N2N=C(C(F)F)CC2(O)C(F)F)o1 (stereo not drawn),.,.,.,.,.,/,
CN(/N=C\c1ccc(O)c(O)c1)c1nc(-c2ccccc2)cc(-c2ccccc2)n1,.,111.9,.,102.8,65.7,92.8,UPR XBP1 confirm=97.8
O=C1c2ccccc2C(=O)N1CCc1c[nH]c2ccc(O)cc12,.,.,.,.,.,/,
CCOC(=O)c1cc2occc2n1CC(=O)N1CCOCC1,.,.,.,.,.,/,
Cc1c(C#N)c(NC(=O)CCl)n(Cc2cccs2)c1C,.,87,.,.,.,71,
Cc1cc(C)nc(-n2nc(C)cc2Nc2ccccc2)n1,.,59,.,.,.,.,
COC(=O)c1cn(CC(=O)Nc2ccc(OC)cc2)c2ccccc12,.,.,.,/,.,/,
CCNc1nc(NC(C)C)nc(N(C#N)Cc2ccccc2)n1,.,.,.,.,.,/,
CCOc1ccc(/C=N/NC(=O)NC23CC4CC(CC(C4)C2)C3)cc1O,.,.,.,/,.,/,
C=CCc1cccc(C=Nc2c[nH]c(=O)[nH]c2=O)c1O,.,.,.,/,.,/,
CC(=O)N1CCN(C(=O)COC(=O)COc2c(C)cc(C)cc2C)CC1,.,.,.,/,.,/,
CC(C)CC1NC(=O)N(CC(=O)Nc2ccc(OCc3ccccc3)cc2)C1=O (stereo not drawn),/,.,.,/,.,/,
Cc1ccc(NC(=O)CN2C(=O)NC(C)(C3CC3)C2=O)c(C)c1 (stereo not drawn),.,70,.,/,.,.,
COc1ccc(C(=O)NCc2ncccc2C)cc1OC1CCN(C(C)=O)CC1,.,.,.,/,.,/,
O=C(N/N=C/c1ccccn1)c1cc(-c2ccc(Cl)cc2)nc2ccccc12,.,264,.,83,.,290,
CCN(CC)CCSc1nc2ccccc2n1Cc1ccccc1,.,.,.,/,.,/,
COc1ccc(S(=O)(=O)Nc2ccccn2)cc1C(=O)Nc1ccccc1,.,.,.,/,.,/,
O=C(c1cccs1)N(C(=O)c1cccs1)c1ccc(Br)cn1,.,98.0,.,.,85.8,59.0,
Cc1oc2c(O)c(O)ccc2c(=O)c1-c1cnn(-c2ccccc2)c1,.,114,.,.,.,.,
Cc1nc2scc(-c3ccccc3)c2c(=O)n1N=C1C=CC(=O)C=C1,/,89.7,/,109.7,.,.,
CCOc1ccccc1NC(=O)N1CCc2ccccc2C1,.,.,.,/,.,/,
COc1ccc2c(Cl)c(C(=O)OCC(=O)c3ccc4c(c3)NC(=O)CO4)sc2c1Cl,/,/,.,.,/,/,
Cc1cc(N2CCN(c3ccccc3)CC2)nc(-n2nc(C)cc2C)n1,.,52,.,.,.,.,
